In brackets after ≈: the same amount, converted by molar mass. Activity calls are given as the source filed them. The calls are words filed in the database; no cut-off is given here.
Key:
[1] = fT>MIC in Staphylococcus aureus E19977 infected NMRI mouse at 120 mg/kg administered every 24 hrs; format: functional
In short: (§1)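 Calculated percentage of 24 h at steady state that free plasma DCX exceeds the strain MIC (microdilution, pH 7.4). Concentrations were simulated from single subcutaneous dose plasma curves in NMRI mice (S. lutea bioassay), adjusted with a square-root model of concentration-dependent free fraction from ultrafiltration. The regimen was dosed subcutaneously in mice infected intraperitoneally with 10^7.4 CFU, and peritoneal CFU were read after 24 h of therapy.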

Staphylococcus aureus [2] = assay: Bacteriostatic activity against Staphylococcus aureus ATCC 25923 infected in human THP-1 cells after 24 hrs; format: functional
In short: (§2)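 Human THP-1 macrophages were infected with opsonized S. aureus at 4 bacteria per macrophage for 45 min. Non-phagocytized bacteria were removed by washing and a brief incubation in PBS with gentamicin 50 mg/liter. Cells were then incubated up to 24 h with DCX over a wide range of extracellular concentrations. The read-out was Δlog CFU per mg cell protein versus time zero (n = 3), with sigmoidal fitting and Cstatic by interpolation.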

Staphylococcus aureus [3] = assay: Bacteriostatic activity against Staphylococcus aureus E19977 infected in human THP-1 cells after 24 hrs; format: functional; in short: as §2
Staphylococcus aureus [4] = assay: Antimicrobial activity against Staphylococcus aureus E19977 infected in human THP-1 cells after 24 hrs; format: functional, organism-based; settings: E19977, THP-1, 24 h; in short: as §2
Staphylococcus aureus [5] = assay: Bacteriostatic activity against Staphylococcus aureus ATCC 25923 infected in human THP-1 cells at 10 times MIC after 5 hrs; format: functional, organism-based; in short: as §2
Staphylococcus aureus [6] = assay: Bacteriostatic activity against Staphylococcus aureus ATCC 25923 infected in human THP-1 cells at MIC after 5 hrs; format: functional, organism-based; in short: as §2
Staphylococcus aureus [7] = assay: Bactericidal activity against Staphylococcus aureus ATCC 25923 assessed as log reduction in bacterial count at 10 times MIC after 24 hrs by time-kill assay; format: functional
In short: (§3)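 Broth time-kill: MSSA at 10⁶ CFU/ml exposed to a wide range of dicloxacillin concentrations. CFU counted after 5 and 24 h and expressed as change in log₁₀ CFU/ml from time zero. Multiples refer to the MIC by CLSI microdilution at pH 7.4. n = 3.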

Staphylococcus aureus [8] = assay: Bactericidal activity against Staphylococcus aureus ATCC 25923 assessed as log reduction in bacterial count at 100 times MIC after 5 hrs by time-kill assay; format: functional; in short: as §3
[9] = AUC (24 hrs) in NMRI mouse at 1200 mg/kg, sc; format: ADME, organism-based; parameters: time < 24 hr, dose 1200 mg/kg, route subcutaneous; settings: plasma
[10] = AUC (24 hrs) in NMRI mouse at 300 mg/kg, sc; format: ADME, organism-based; parameters: time < 24 hr, dose 300 mg/kg, route subcutaneous; settings: plasma
In short: (§4)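 Single subcutaneous DCX doses given to NMRI mice. Blood was collected into EDTA tubes, and plasma drug was assayed by microbiological bioassay with S. lutea ATCC 9391 (detection limit 1.5 mg/liter, linear to 100 mg/liter). Values came from noncompartmental analysis. Terminal half-life was fitted monoexponentially to the last four time points. AUC24 combined the trapezoidal rule over mean points with exact integration of the fitted curve extrapolated to 24 h.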

[11] = Cmax in NMRI mouse at 300 mg/kg, sc; format: ADME, organism-based; parameters: dose 300 mg/kg, route subcutaneous; settings: in vivo
In short: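 Single subcutaneous dicloxacillin doses were given to NMRI mice. EDTA plasma was assayed by microbiological bioassay with S. lutea ATCC 9391 (detection limit 1.5 mg/liter, linear to 100 mg/liter, CV ~5%). Cmax was obtained by noncompartmental analysis.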

[12] = Half-life in NMRI mouse at 60 mg/kg, sc; format: ADME, organism-based; parameters: dose 60 mg/kg, route subcutaneous; settings: in vivo; in short: as §4
[13] = Half-life in NMRI mouse at 300 mg/kg, sc; format: ADME, organism-based; parameters: dose 300 mg/kg, route subcutaneous; settings: in vivo; in short: as §4
[14] = Ratio of fAUC (24 hrs) in NMRI mouse at 76 mg/kg administered every 2 hrs to MIC for Staphylococcus aureus E19977; format: functional
In short: (§5)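 Modeled free AUC over 24 h divided by the MIC, not measured directly. Single subcutaneous DCX doses were given to NMRI mice, and plasma was assayed by S. lutea bioassay. Noncompartmental analysis used trapezoidal mean points plus a fitted monoexponential extrapolated to 24 h. Free fraction came from a square-root fit to plasma ultrafiltration binding (10–400 mg/liter spike, 1 h, 37°C). The MIC was measured by broth microdilution at pH 7.4.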

[15] = Ratio of fAUC (24 hrs) in NMRI mouse at 120 mg/kg administered every 3 hrs to MIC for Staphylococcus aureus E19977; format: functional
In short: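 Free-drug AUC24/MIC was modelled for repeated subcutaneous regimens. Single-dose NMRI plasma concentration-time curves were combined with the best-fitting square-root expression for the concentration-dependent free fraction. The result was divided by the E19977 MIC.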

[16] = Ratio of fAUC (24 hrs) in NMRI mouse at 80 mg/kg administered every 8 hrs to MIC for Staphylococcus aureus E19977; format: functional; in short: as §5
[17] = Ratio of fAUC (24 hrs) in NMRI mouse at 240 mg/kg administered every 6 hrs to MIC for Staphylococcus aureus E19977; format: functional; in short: as §5
[18] = Ratio of fCmax in NMRI mouse at 76 mg/kg administered every 2 hrs to MIC for Staphylococcus aureus E19977; format: functional
In short: (§6)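 Free Cmax/MIC was modelled, not measured. Single-dose subcutaneous plasma curves from NMRI mice were projected to the multiple-dose regimens. Free fraction came from a square-root fit of unbound fraction versus total concentration. Binding was measured by ultrafiltration of mouse plasma spiked with 10–400 mg/liter and held 1 h at 37°C. MIC was for strain E19977.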

[19] = Ratio of fCmax in NMRI mouse at 120 mg/kg administered every 3 hrs to MIC for Staphylococcus aureus E19977; format: functional; in short: as §6
[20] = Ratio of fCmax in NMRI mouse at 200 mg/kg administered every 4 hrs to MIC for Staphylococcus aureus E19977; format: functional; in short: as §6
[21] = Ratio of fCmax in NMRI mouse at 400 mg/kg administered every 12 hrs to MIC for Staphylococcus aureus E19977; format: functional; in short: as §6
Mus musculus [22] = organism: Mus musculus; assay: Protein binding in NMRI mouse at 400 mg/l by ultrafiltration; format: ADME, organism-based; settings: in vivo
In short: (§7)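 Plasma binding was measured by ultrafiltration. EDTA blood from healthy mice, or from NMRI mice infected intraperitoneally for 6 h with E19977, was spiked with DCX at 10–400 mg/liter, with PBS controls. Samples were held 1 h at 37°C, then centrifuged through 30-kDa filters at 3,000 × g for 8 min at 37°C. Total and filtrate drug were measured by S. lutea bioassay.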

Mus musculus [23] = organism: Mus musculus; assay: Protein binding in NMRI mouse at 180 mg/l by ultrafiltration; format: ADME, organism-based; settings: in vivo; in short: as §7
Mus musculus [24] = organism: Mus musculus; assay: Protein binding in NMRI mouse at 90 mg/l by ultrafiltration; format: ADME, organism-based; settings: in vivo; in short: as §7
Mus musculus [25] = organism: Mus musculus; assay: Protein binding in NMRI mouse infected with Staphylococcus aureus E19977 at 10 mg/l by ultrafiltration; format: ADME, organism-based; settings: in vivo; in short: as §7
[26] = fT>MIC in Staphylococcus aureus E19977 infected NMRI mouse at 30 mg/kg administered every 2 hrs; format: functional; in short: as §1
Staphylococcus aureus [27] = assay: Bacteriostatic activity against Staphylococcus aureus ATCC 25923 infected in human THP-1 cells at compound MIC after 24 hrs; format: functional, organism-based; in short: as §2
Staphylococcus aureus [28] = assay: Bacteriostatic activity against Staphylococcus aureus E19977 infected in human THP-1 cells at MIC after 5 hrs; format: functional, organism-based; in short: as §2
Staphylococcus aureus [29] = assay: Antimicrobial activity against Staphylococcus aureus E19977 by broth microdilution method at pH 7.4

- fT>MIC [1]: 9.44%
- EC50 (Staphylococcus aureus [4]): 0.31 µg/mL (≈ 0.659 µM)
- AUC at 24 h [9]: 190 µg·h/mL
- AUC at 24 h [10]: 726 µg·h/mL
- Cmax [11]: 529 µg/mL
- half-life [12]: 25 min
- half-life [13]: 30 min
- fAUC/MIC [14]: 227.43 h
- fAUC/MIC [15]: 350.73 h
- fAUC/MIC [16]: 63.49 h
- fAUC/MIC [17]: 572.83 h
- Activity (Mus musculus [22]): 83.7%
- Activity (Mus musculus [23]): 87.2%
- Activity (Mus musculus [24]): 88.7%
- Activity (Mus musculus [25]): 93.6%
- fT>MIC [26]: 45.83%
- MIC (Staphylococcus aureus [29]): 0.5 µg/mL (≈ 1.06 µM)
SMILES: Cc1onc(-c2c(Cl)cccc2Cl)c1C(=O)N[C@@H]1C(=O)N2[C@@H]1SC(C)(C)[C@@H]2C(=O)O [DICLOXACILLIN]
- Activity (Staphylococcus aureus [2]): 0.11 mg/L
- Activity (Staphylococcus aureus [3]): 0.89 mg/L
- Activity (Staphylococcus aureus [5]): Active
- Activity (Staphylococcus aureus [6]): Active
- FC (Staphylococcus aureus [7]): 3
- FC (Staphylococcus aureus [8]): <1
- Ratio [18]: 28.18
- Ratio [19]: 61.6
- Ratio [20]: 101.92
- Ratio [21]: 291.53
- Activity (Staphylococcus aureus [27]): Active
- Activity (Staphylococcus aureus [28]): Active
